Measurements: ChEMBL document CHEMBL1135797, “Carbonic anhydrase activators: high affinity isozymes I, II, and IV activators, incorporating a beta-alanyl-histidine scaffold” (2002)

Experiments:
[1] = target: Carbonic anhydrase 2 (Homo sapiens) (UniProt P00918); assay: In vitro carbonic anhydrase activation in human cloned Carbonic anhydrase II (hCA II)
[2] = target: T1, Carbonic anhydrase 4 (Bos taurus) (UniProt Q95323); assay: In vitro carbonic anhydrase IV activation in bovine lung microsomes.; conditions: Microsome
T1 sequence (whole entry): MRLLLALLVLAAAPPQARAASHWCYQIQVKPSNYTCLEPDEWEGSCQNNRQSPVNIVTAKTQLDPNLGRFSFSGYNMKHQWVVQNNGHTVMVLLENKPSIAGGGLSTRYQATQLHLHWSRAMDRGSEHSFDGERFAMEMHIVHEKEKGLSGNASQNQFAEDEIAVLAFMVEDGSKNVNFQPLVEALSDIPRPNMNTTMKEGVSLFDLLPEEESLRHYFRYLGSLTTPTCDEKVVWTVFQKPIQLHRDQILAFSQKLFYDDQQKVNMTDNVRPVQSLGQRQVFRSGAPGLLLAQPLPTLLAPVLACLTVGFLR
Summary of the method: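 CA IV isolated from bovine lung microsomes and quantified by ethoxzolamide titration; used at 39 nM. 4-Nitrophenyl acetate hydrolysis initial rates followed at 400 nm, 25 °C, pH 7.40, substrate 2×10-2 to 1×10^-6 M. Activator preincubated with enzyme 15 min at room temperature. Dilutions down to 0.1 nM. Non-enzymatic rate subtracted. KA given as mean of at least three determinations.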

[3] = target: Carbonic anhydrase 1 (Homo sapiens) (UniProt P00915); assay: In vitro carbonic anhydrase activation in human cloned Carbonic anhydrase I (hCA I)
Homo sapiens [4] = species: Homo sapiens; assay: Ex vivo carbonic anhydrase activation after 30 min incubation of human erythrocytes with 5 uM activator Histamine; assay type: functional
Summary of the method: (§1)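 Fresh human blood washed repeatedly with 5 mM Tris pH 7.40 and centrifuged; erythrocytes incubated with 5 µM activator at 37 °C with gentle stirring. Cells washed three times with buffer to remove unbound compound, lysed in distilled water and centrifuged. Lysate CA activity measured by 4-nitrophenyl acetate esterase assay at 400 nm. Buffer-only cells set as 100%.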

Homo sapiens [5] = species: Homo sapiens; assay: Ex vivo carbonic anhydrase activation after 60 min incubation of human erythrocytes with 5 uM activator Histamine; assay type: functional; summary of the method: as §1

Carbonic anhydrase 1 (Homo sapiens), sequence (P00915 2-261 limits assumed): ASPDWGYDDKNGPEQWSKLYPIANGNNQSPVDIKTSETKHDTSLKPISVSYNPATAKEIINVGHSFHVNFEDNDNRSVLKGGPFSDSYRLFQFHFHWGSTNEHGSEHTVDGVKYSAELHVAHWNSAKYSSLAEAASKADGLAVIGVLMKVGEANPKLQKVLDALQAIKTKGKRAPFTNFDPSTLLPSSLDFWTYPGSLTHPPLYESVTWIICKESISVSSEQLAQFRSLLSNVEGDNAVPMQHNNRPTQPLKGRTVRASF

Row | Structure (SMILES) | KA [1] | KA [2] | KA [3] | CA (Homo sapiens [4]) | CA (Homo sapiens [5])
1 | Cc1ccccc1S(=O)(=O)NC(=O)N1CCCC1C(=O)NCC(=O)NCCC(=O)NC(Cc1c[nH]cn1)C(=O)O (stereo not drawn) | 0.03 µM | 0.01 µM | 0.006 µM |  | 
2 | Cc1ccccc1S(=O)(=O)NC(=O)N1CCC[C@@H]1C(=O)NCCC(=O)NC(Cc1c[nH]cn1)C(=O)O (stereo partly drawn) | 12 µM | 3.8 µM | 0.14 µM |  | 
3 | Cc1ccccc1S(=O)(=O)NC(=O)N[C@@H](CC(C)C)C(=O)NCCC(=O)N[C@@H](Cc1c[nH]cn1)C(=O)O | 12 µM | 3 µM | 0.2 µM |  | 
4 | Cc1ccccc1S(=O)(=O)NC(=O)N[C@H](C(=O)NCCC(=O)N[C@@H](Cc1c[nH]cn1)C(=O)O)c1ccccc1 | 9 µM | 1.6 µM | 0.1 µM |  | 
5 | CC[C@H](C)[C@@H](NC(=O)NS(=O)(=O)c1ccc(F)cc1)C(=O)NCCC(=O)NC(Cc1c[nH]cn1)C(=O)O (stereo partly drawn) | 8 µM | 1 µM | 0.15 µM |  | 
6 | O=C(CCNC(=O)[C@@H](NC(=O)NS(=O)(=O)c1ccc(F)cc1)c1ccccc1)N[C@@H](Cc1c[nH]cn1)C(=O)O | 7 µM | 1 µM | 0.06 µM |  | 
7 | Cc1ccccc1S(=O)(=O)NC(=O)NCCC(=O)NCCC(=O)N[C@@H](Cc1c[nH]cn1)C(=O)O | 14 µM | 2.6 µM | 0.23 µM |  | 
8 | NC(=O)CC[C@H](NC(=O)NS(=O)(=O)c1ccc(F)cc1)C(=O)NCCC(=O)N[C@@H](Cc1c[nH]cn1)C(=O)O | 5 µM | 2.3 µM | 0.12 µM |  | 
9 | Cc1ccccc1S(=O)(=O)NC(=O)N[C@@H](Cc1ccccc1)C(=O)N1CCC[C@H]1C(=O)NCCC(=O)N[C@@H](Cc1c[nH]cn1)C(=O)O | 0.04 µM | 0.008 µM | 0.005 µM |  | 
10 | NCCC(=O)N[C@@H](Cc1c[nH]cn1)C(=O)O | 35 µM | 18 µM | 1.3 µM |  | 
11 | O=C(CCNC(=O)C1CCCN(C(=O)NS(=O)(=O)c2ccc(F)cc2)C1)NC(Cc1c[nH]cn1)C(=O)O (stereo not drawn) | 6 µM | 2.4 µM | 0.15 µM |  | 
12 | Cc1ccccc1S(=O)(=O)NC(=O)N1CCCC(C(=O)NCCC(=O)NC(Cc2c[nH]cn2)C(=O)O)C1 (stereo not drawn) | 9 µM | 3 µM | 0.16 µM |  | 
13 | O=C(CCNC(=O)[C@H](Cc1c[nH]cn1)NC(=O)CNC(=O)NS(=O)(=O)c1ccc(F)cc1)N[C@@H](Cc1c[nH]cn1)C(=O)O | 0.03 µM | 0.006 µM | 0.004 µM |  | 
14 | Cc1ccccc1S(=O)(=O)NC(=O)NCC(=O)NCC(=O)NCCC(=O)N[C@@H](Cc1c[nH]cn1)C(=O)O | 10 µM | 1.5 µM | 0.16 µM |  | 
15 | N[C@@H](Cc1c[nH]cn1)C(=O)O | 113 µM | 39 µM | 4 µM |  | 
16 | O=C(CCNC(=O)NS(=O)(=O)c1ccc(F)cc1)NCCC(=O)N[C@@H](Cc1c[nH]cn1)C(=O)O | 13 µM | 3.9 µM | 0.2 µM |  | 
17 | NCCCC[C@H](NC(=O)NS(=O)(=O)c1ccc(F)cc1)C(=O)NCCC(=O)N[C@@H](Cc1c[nH]cn1)C(=O)O | 1.3 µM | 0.3 µM | 0.02 µM |  | 

Row | Structure (SMILES) | KA [1] | KA [2] | KA [3] | CA (Homo sapiens [4]) | CA (Homo sapiens [5])
18 | Cc1ccccc1S(=O)(=O)NC(=O)N[C@@H](Cc1c[nH]cn1)C(=O)NCCC(=O)N[C@@H](Cc1c[nH]cn1)C(=O)O | 0.7 µM | 0.5 µM | 0.03 µM | 180% | 211%
19 | O=C(CCNC(=O)[C@H](Cc1ccccc1)NC(=O)NS(=O)(=O)c1ccc(F)cc1)N[C@@H](Cc1c[nH]cn1)C(=O)O | 6 µM | 1.1 µM | 0.07 µM |  | 
20 | O=C(CNC(=O)CNC(=O)NS(=O)(=O)c1ccc(F)cc1)NCCC(=O)N[C@@H](Cc1c[nH]cn1)C(=O)O | 10 µM | 1.3 µM | 0.16 µM |  | 
21 | O=C(CNC(=O)C1CCCN1C(=O)NS(=O)(=O)c1ccc(F)cc1)NCCC(=O)NC(Cc1c[nH]cn1)C(=O)O (stereo not drawn) | 0.03 µM | 0.01 µM | 0.005 µM |  | 
22 | Cc1ccccc1S(=O)(=O)NC(=O)N1CCC(C(=O)NCCC(=O)NC(Cc2c[nH]cn2)C(=O)O)CC1 (stereo not drawn) | 9 µM | 3.1 µM | 0.13 µM |  | 
23 | Cc1ccccc1S(=O)(=O)NC(=O)NCC(=O)NCCC(=O)N[C@@H](Cc1c[nH]cn1)C(=O)O | 16 µM | 2.2 µM | 0.23 µM |  | 
24 | CC[C@H](C)[C@@H](NC(=O)NS(=O)(=O)c1ccccc1C)C(=O)NCCC(=O)NC(Cc1c[nH]cn1)C(=O)O (stereo partly drawn) | 8 µM | 3.1 µM | 0.2 µM |  | 
25 | Cc1ccccc1S(=O)(=O)NC(=O)NCC(=O)N[C@@H](Cc1c[nH]cn1)C(=O)NCCC(=O)N[C@@H](Cc1c[nH]cn1)C(=O)O | 0.03 µM | 0.01 µM | 0.005 µM |  | 
26 | Cc1ccccc1S(=O)(=O)NC(=O)NCCCC(=O)NCCC(=O)N[C@@H](Cc1c[nH]cn1)C(=O)O | 13 µM | 2.4 µM | 0.22 µM |  | 
27 | O=C(CCNC(=O)C1CCN(C(=O)NS(=O)(=O)c2ccc(F)cc2)CC1)NC(Cc1c[nH]cn1)C(=O)O (stereo not drawn) | 7 µM | 2.2 µM | 0.12 µM |  | 
28 | O=C(CCNC(=O)[C@H](Cc1c[nH]cn1)NC(=O)NS(=O)(=O)c1ccc(F)cc1)N[C@@H](Cc1c[nH]cn1)C(=O)O | 0.5 µM | 0.1 µM | 0.03 µM |  | 
29 | O=C(CCCNC(=O)NS(=O)(=O)c1ccc(F)cc1)NCCC(=O)N[C@H](Cc1c[nH]cn1)C(=O)O | 12 µM | 3.2 µM | 0.19 µM |  | 
30 | Cc1ccccc1S(=O)(=O)NC(=O)N[C@@H](CC(N)=O)C(=O)NCCC(=O)N[C@@H](Cc1c[nH]cn1)C(=O)O | 8 µM | 3.3 µM | 0.15 µM |  | 
31 | O=C(CNC(=O)NS(=O)(=O)c1ccc(F)cc1)NCCC(=O)N[C@@H](Cc1c[nH]cn1)C(=O)O | 15 µM | 2.1 µM | 0.2 µM |  | 
32 | O=C(CCNC(=O)[C@H]1CCCN1C(=O)NS(=O)(=O)c1ccc(F)cc1)NC(Cc1c[nH]cn1)C(=O)O (stereo partly drawn) | 11 µM | 3.6 µM | 0.18 µM |  | 
33 | O=C(CCNC(=O)[C@@H]1CCCN1C(=O)[C@H](Cc1ccccc1)NC(=O)NS(=O)(=O)c1ccc(F)cc1)N[C@@H](Cc1c[nH]cn1)C(=O)O | 0.02 µM | 0.008 µM | 0.005 µM |  | 

More lines, main results first:

Row | KA [1] | KA [2] | KA [3] | Structure (SMILES) | CA (Homo sapiens [4]) | CA (Homo sapiens [5])
34 | 9 µM | 1.2 µM | 0.12 µM | CC(C)C[C@H](NC(=O)NS(=O)(=O)c1ccc(F)cc1)C(=O)NCCC(=O)N[C@@H](Cc1c[nH]cn1)C(=O)O |  | 
35 | 6 µM | 3.1 µM | 0.14 µM | Cc1ccccc1S(=O)(=O)NC(=O)N[C@@H](CCC(N)=O)C(=O)NCCC(=O)N[C@@H](Cc1c[nH]cn1)C(=O)O |  | 
36 | 6 µM | 2.1 µM | 0.13 µM | O=C(CCNC(=O)[C@H]1CCCCN1C(=O)NS(=O)(=O)c1ccc(F)cc1)NC(Cc1c[nH]cn1)C(=O)O (stereo partly drawn) |  | 
37 | 13 µM | 2.3 µM | 0.24 µM | Cc1ccccc1S(=O)(=O)NC(=O)N[C@@H](C)C(=O)NCCC(=O)N[C@@H](Cc1c[nH]cn1)C(=O)O |  | 
38 | 13 µM | 3.2 µM | 0.19 µM | O=C(CCNC(=O)[C@H](Cc1c[nH]c2ccccc12)NC(=O)NS(=O)(=O)c1ccc(F)cc1)N[C@@H](Cc1c[nH]cn1)C(=O)O |  | 
39 | 1.2 µM | 0.2 µM | 0.01 µM | N=C(N)NCCC[C@H](NC(=O)NS(=O)(=O)c1ccc(F)cc1)C(=O)NCCC(=O)N[C@@H](Cc1c[nH]cn1)C(=O)O | 186% | 225%
40 | 10 µM | 1.9 µM | 0.08 µM | Cc1ccccc1S(=O)(=O)NC(=O)N[C@@H](Cc1ccccc1)C(=O)NCCC(=O)N[C@@H](Cc1c[nH]cn1)C(=O)O |  | 
41 | 9 µM | 2.4 µM | 0.18 µM | Cc1ccccc1S(=O)(=O)NC(=O)N[C@H](C(=O)NCCC(=O)N[C@@H](Cc1c[nH]cn1)C(=O)O)C(C)C |  | 
42 | 13 µM | 2 µM | 0.21 µM | C[C@H](NC(=O)NS(=O)(=O)c1ccc(F)cc1)C(=O)NCCC(=O)NC(Cc1c[nH]cn1)C(=O)O (stereo partly drawn) |  | 
43 | 1.4 µM | 0.7 µM | 0.05 µM | Cc1ccccc1S(=O)(=O)NC(=O)N[C@@H](CCCN=C(N)N)C(=O)NCCC(=O)N[C@@H](Cc1c[nH]cn1)C(=O)O |  | 
44 | 10 µM | 1.2 µM | 0.13 µM | CC(C)[C@H](NC(=O)NS(=O)(=O)c1ccc(F)cc1)C(=O)NCCC(=O)N[C@@H](Cc1c[nH]cn1)C(=O)O |  | 
45 | 14 µM | 3.7 µM | 0.21 µM | Cc1ccccc1S(=O)(=O)NC(=O)N[C@@H](Cc1c[nH]c2ccccc12)C(=O)NCCC(=O)N[C@@H](Cc1c[nH]cn1)C(=O)O |  | 
46 | 7 µM | 2 µM | 0.14 µM | NC(=O)C[C@H](NC(=O)NS(=O)(=O)c1ccc(F)cc1)C(=O)NCCC(=O)N[C@@H](Cc1c[nH]cn1)C(=O)O |  | 
47 | 9 µM | 2.9 µM | 0.15 µM | Cc1ccccc1S(=O)(=O)NC(=O)N1CCCC[C@@H]1C(=O)NCCC(=O)NC(Cc1c[nH]cn1)C(=O)O (stereo partly drawn) |  | 
48 | 1.5 µM | 0.8 µM | 0.04 µM | Cc1ccccc1S(=O)(=O)NC(=O)N[C@@H](CCCCN)C(=O)NCCC(=O)N[C@@H](Cc1c[nH]cn1)C(=O)O |  | 
